Measured values reported in ChEMBL document CHEMBL4229392, “An Efficient Buchwald-Hartwig/Reductive Cyclization for the Scaffold Diversification of Halogenated Phenazines: Potent Antibacterial Targeting, Biofilm Eradication, and Prodrug Exploration” (J Med Chem, 2018).
In brackets after ≈: the same amount, converted by molar mass.

Legend:
Staphylococcus aureus [1] = experiment: Antibacterial activity against methicillin-resistant Staphylococcus aureus BAA-1707 after 16 to 18 hrs by broth microdilution method; assay type: functional
Outline: (§1)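 CLSI broth microdilution in Lysogeny Broth, eleven two-fold dilutions spanning 0.10–100 µM; ~10^5 cells per well from log-phase culture; DMSO vehicle (top 1% v/v). MIC = lowest concentration preventing growth after 16–18 h at 37 °C, supported by OD600; three independent experiments.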

HeLa = experiment: Cytotoxicity against human HeLa cells after 24 hrs by LDH release assy; assay type: cell-based
Outline: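 HeLa cells in DMEM with 10% FBS at 37 °C, 5% CO2, dosed at 70-80% confluence with compound diluted in medium at 25, 50 and 100 µM for 24 h. Supernatant mixed with LDH reaction mixture, 30 min at room temperature, stopped, A490 read. Triton X-100 (2% v/v) as maximal-release control, medium only as no-death control, DMSO as vehicle. Three independent experiments.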

[2] = tested on: Staphylococcus epidermidis; experiment: Antibacterial activity against methicillin-resistant Staphylococcus epidermidis ATCC 35984 after 16 to 18 hrs by broth microdilution method; assay type: functional
Staphylococcus aureus [3] = experiment: Induction of biofilm eradication of methicillin-resistant Staphylococcus aureus BAA-1707 after 24 hrs by calgary biofilm device method; assay type: functional
Outline: (§2)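 Calgary device: biofilms established 24 h at 37 °C from mid-log culture diluted 1,000-fold in TSBG (0.5% glucose), washed, exposed 24 h to 2-fold serial dilutions, then peg lid moved to fresh TSBG for 24 h recovery. MBEC = lowest concentration giving no turbidity; at least three independent experiments.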

Staphylococcus aureus [4] = experiment: Bactericidal activity against methicillin-resistant Staphylococcus aureus BAA-1707 planktonic cells after 24 hrs by calgary biofilm device method; assay type: organism-based
Outline: (§3)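 Biofilms grown 24 h at 37 °C on Calgary device pegs from mid-log culture diluted 1,000-fold in TSB + 0.5% glucose; washed pegs challenged 24 h at 37 °C with 2-fold serial dilutions. Challenge medium subcultured into fresh TSBG overnight; MBC = concentration without visible turbidity; at least three independent experiments.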

[5] = tested on: Staphylococcus epidermidis; experiment: Induction of biofilm eradication of methicillin-resistant Staphylococcus epidermidis ATCC 35984 after 24 hrs by calgary biofilm device method; assay type: functional; outline: as §2
[6] = tested on: Staphylococcus epidermidis; experiment: Bactericidal activity against methicillin-resistant Staphylococcus epidermidis ATCC 35984 planktonic cells after 24 hrs by calgary biofilm device method; assay type: organism-based; outline: as §3
[7] = Hemolytic activity in human RBC at 200 uM after 1 hr relative to control; assay type: ADME, cell-based, Erythrocyte; conditions: red blood cells (erythrocytes), read-out: Activity
Outline: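 Human RBCs drawn fresh into EDTA were washed three times in Tris-buffered saline (0.01 M Tris, 0.155 M NaCl, pH 7.2). 2% hRBC suspension was added to compound from DMSO stock, final 200 µM, for 1 h at 37 °C, then centrifuged and supernatant OD405 read. Scaled between DMSO (0%) and Triton X (100%). Three independent experiments.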

Staphylococcus aureus [8] = experiment: Bactericidal activity against methicillin-resistant Staphylococcus aureus 2 planktonic cells after 24 hrs by calgary biofilm device method; assay type: organism-based; outline: as §3
Staphylococcus aureus [9] = experiment: Induction of biofilm eradication of methicillin-resistant Staphylococcus aureus 2 after 24 hrs by calgary biofilm device method; assay type: functional; outline: as §2
[10] = Half life in human serum by LC-MS analysis; assay type: ADME, cell-free
Outline: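 Human serum pre-warmed to 37 °C, spiked with prodrug from 10 mM DMSO stock plus internal standard, vortexed, then held 1 to 60 min. At each time point, acetonitrile with 0.5% formic acid was added to precipitate proteins. Released active HP was quantified as its ratio to internal standard against standard curves.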

Enterococcus faecium [11] = experiment: Antibacterial activity against vancomycin-resistant Enterococcus faecium ATCC 700221 after 16 to 18 hrs by broth microdilution method; assay type: functional; outline: as §1
Enterococcus faecium [12] = experiment: Induction of biofilm eradication of vancomycin-resistant Enterococcus faecium ATCC 700221 after 24 hrs by calgary biofilm device method; assay type: functional; outline: as §2
Enterococcus faecium [13] = experiment: Bactericidal activity against vancomycin-resistant Enterococcus faecium ATCC 700221 planktonic cells after 24 hrs by calgary biofilm device method; assay type: organism-based; outline: as §3
Staphylococcus aureus [14] = experiment: Antibacterial activity against methicillin-resistant Staphylococcus aureus 2 after 16 to 18 hrs by broth microdilution method; assay type: functional; outline: as §1
[15] = tested on: Mycobacterium tuberculosis; experiment: Antibacterial activity against Mycobacterium tuberculosis H37Ra ATCC 25177 after 7 days; assay type: functional; conditions: H37Ra ATCC 25177, 168 h
Outline: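 M. tuberculosis H37Ra grown two weeks in Middlebrook 7H9, diluted to OD600 0.01; two-fold serial dilutions 0.024–50 µM (streptomycin positive control, 0.16–340 µM); final DMSO 0.5%. Incubated 7 days at 37 °C; MIC = lowest concentration with no growth, OD600 recorded; three independent experiments.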

| Compound | MIC (Staphylococcus aureus [1]) [µM] | MIC [2] [µM] | MBEC (Staphylococcus aureus [3]) [µM] | MBC (Staphylococcus aureus [4]) [µM] | MBEC [5] [µM] | MBC [6] [µM] | hemolysis at 1 h, 200 µM [7] [%] | MBC (Staphylococcus aureus [8]) [µM] | MBEC (Staphylococcus aureus [9]) [µM] | MIC (Enterococcus faecium [11]) [µM] | other results |
| --- | --- | --- | --- | --- | --- | --- | --- | --- | --- | --- | --- |
| Cc1cc2nc3c(O)c(Br)cc(Br)c3nc2c(C)c1C | 0.59 (≈ 0.234 µg/mL) | 0.1 (≈ 0.0396 µg/mL) | 75 | 150 (≈ 59.4 µg/mL) | 25 | 25 (≈ 9.9 µg/mL) | 1.3 |  |  |  | IC50 (HeLa): > 100 µM |
| O=C(O)CN(CCN(CC(=O)O)CC(=O)O)CC(=O)O [EDETIC ACID] | 25 (≈ 7.31 µg/mL) |  | >2000 | > 2000 | >2000 | 1000 (≈ 292 µg/mL) |  | 2000 (≈ 584 µg/mL) | >2000 |  |  |
| COCCOCCOCCOCCOC(=O)Oc1c(Br)cc(Br)c2nc3cc(Oc4ccccc4)ccc3nc12 | 0.1 (≈ 0.068 µg/mL) | 0.075 (≈ 0.051 µg/mL) | 4.69 | 18.8 (≈ 12.8 µg/mL) |  | 9.38 (≈ 6.38 µg/mL) | ≤ 1 |  |  | 0.3 (≈ 0.204 µg/mL) | half-life [10]: < 1 min; MBEC (Enterococcus faecium [12]): 1.17 µM |
| COCCOCCOCC(=O)Oc1c(Br)cc(Br)c2nc3ccccc3nc12 |  |  | 75 | 18.8 (≈ 9.67 µg/mL) | 37.5 | 9.38 (≈ 4.82 µg/mL) | 1.2 |  |  | 3.13 (≈ 1.61 µg/mL) | half-life [10]: < 1 min; IC50 (HeLa): > 100 µM; MBC (Enterococcus faecium [13]): 6.25 µM (≈ 3.21 µg/mL) |
| CO[C@H]1/C=C/O[C@@]2(C)Oc3c(C)c(O)c4c(O)c(c(/C=N/N5CCN(C)CC5)c(O)c4c3C2=O)NC(=O)/C(C)=C\C=C\[C@H](C)[C@H](O)[C@@H](C)[C@@H](O)[C@@H](C)[C@H](OC(C)=O)[C@@H]1C [RIFAMPIN] |  | 0.1 (≈ 0.0823 µg/mL) |  |  | 15.6 | 3 (≈ 2.47 µg/mL) |  | 2 (≈ 1.65 µg/mL) | 46.9 |  | MIC (Staphylococcus aureus [14]): 0.1 µM (≈ 0.0823 µg/mL) |
| CCOc1ccc2nc3c(O)c(Br)cc(Br)c3nc2c1 | > 100 | 18.8 (≈ 7.48 µg/mL) |  |  |  |  |  |  |  | > 100 |  |
| Cc1ccc2nc3c(O)c(Br)cc(Br)c3nc2c1 |  | 0.3 (≈ 0.11 µg/mL) |  |  |  |  | ≤ 1 |  |  | 2.35 (≈ 0.865 µg/mL) | MBEC (Enterococcus faecium [12]): 3.13 µM; IC50 (HeLa): > 100 µM; MBC (Enterococcus faecium [13]): 12.5 µM (≈ 4.6 µg/mL); MIC [15]: 6.25 µM (≈ 2.3 µg/mL) |
| CCCCCCCCCC(=O)N[C@@H](Cc1c[nH]c2ccccc12)C(=O)N[C@@H](CC(N)=O)C(=O)N[C@@H](CC(=O)O)C(=O)N[C@@H]1C(=O)NCC(=O)N[C@@H](CCCN)C(=O)N[C@@H](CC(=O)O)C(=O)N[C@H](C)C(=O)N[C@@H](CC(=O)O)C(=O)NCC(=O)N[C@H](CO)C(=O)N[C@@H]([C@H](C)CC(=O)O)C(=O)N[C@@H](CC(=O)c2ccccc2N)C(=O)O[C@@H]1C [DAPTOMYCIN] | 3.13 (≈ 5.07 µg/mL) |  | >2000 |  |  |  |  |  | >2000 |  |  |
| NC(=O)c1cnccn1 [PYRAZINAMIDE] |  |  |  |  |  |  |  | > 2000 | >2000 |  |  |
| COCCOCCOCCOC(=O)OCOc1c(Br)cc(Br)c2nc3ccccc3nc12 | > 100 | > 100 |  |  |  |  | 1.4 |  |  | > 100 | half-life [10]: 15.8 min |
| CCCCCCCCCC(=O)N[C@@H](Cc1c[nH]c2ccccc12)C(=O)N[C@H](CC(N)=O)C(=O)N[C@@H](CC(=O)O)C(=O)N[C@@H]1C(=O)NCC(=O)N[C@@H](CCCN)C(=O)N[C@@H](CC(=O)O)C(=O)N[C@H](C)C(=O)N[C@@H](CC(=O)O)C(=O)NCC(=O)N[C@H](CO)C(=O)N[C@@H]([C@H](C)CC(=O)O)C(=O)N[C@@H](CC(=O)c2ccccc2N)C(=O)O[C@@H]1C [DAPTOMYCIN] |  |  |  | 125 (≈ 203 µg/mL) |  |  |  | 62.5 (≈ 101 µg/mL) |  |  |  |
| CCOC(=O)c1ccc2nc3c(O)c(Br)cc(Br)c3nc2c1 |  |  |  |  |  |  |  |  |  | 2.35 (≈ 1 µg/mL) |  |
| CN[C@@H]1[C@H](O[C@H]2[C@H](O[C@H]3[C@H](O)[C@@H](O)[C@H](N=C(N)N)[C@@H](O)[C@@H]3N=C(N)N)O[C@@H](C)[C@]2(O)C=O)O[C@@H](CO)[C@H](O)[C@H]1O [STREPTOMYCIN] |  |  |  |  |  |  |  |  |  |  | MIC [15]: 1.32 µM (≈ 0.768 µg/mL) |
| N#CC(C#N)=NNc1cccc(Cl)c1 [CARBONYL CYANIDE M-CHLOROPHENYLHYDRAZONE] |  |  |  |  | 93.8 | 31.3 (≈ 6.4 µg/mL) |  | 31.3 (≈ 6.4 µg/mL) | 1000 |  |  |
| CCc1ccc2nc3c(O)ccc(Br)c3nc2c1 |  | 9.38 (≈ 2.84 µg/mL) |  |  |  |  |  |  |  | 12.5 (≈ 3.79 µg/mL) | IC50 (HeLa): > 100 µM; MIC [15]: 25 µM (≈ 7.58 µg/mL) |
